From ChEMBL document CHEMBL3817747 (J Med Chem, 2016)

What was measured:
[1] = Cytotoxicity against MDCK cells after 48 hrs by CellTiter 96 AQueous Non-Radioactive cell proliferation assay; type: cell-based, Canis lupus familiaris; conditions: dog
Summary of the method: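 MDCK cells (1 × 10^5 cells/mL) exposed to inhibitor without virus, same steps as the antiviral assay: 48 h at 37 °C, 5% CO2, viability by MTS-type reagent, absorbance at 490 nm. CC50 is the 50% cytotoxic concentration. Highest concentration tested was 100 μM.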

[2] = Prodrug conversion in rabbit serum assessed as formation of (3R,4R)-[3-((S)-1-Acetamido-2-ethylbutyl)-4-guanidinocyclopent-1-en-1-yl]phosphonic acid at 1 mM at 37 degC after 24 to 96 hrs by HPLC/ESI-HRMS analysis; type: ADME, Oryctolagus cuniculus; conditions: 1000 µM

Compound	CC50 at 48 h [1] [µM]	Drug metabolism [2]
CCC(CC)[C@H](NC(C)=O)[C@@H]1[C@H](O)[C@@H](C(=O)O)C[C@H]1NC(=N)N [PERAMIVIR ANHYDROUS]	> 100	
CCOP(=O)(O)[C@H]1C[C@@H](NC(=N)N)[C@H]([C@@H](NC(C)=O)C(CC)CC)[C@@H]1O	> 100	
CC(=O)N[C@H]1[C@H]([C@H](O)[C@H](O)CO)OC(C(=O)O)=C[C@@H]1NC(=N)N [ZANAMIVIR]	> 100	
CCC(CC)[C@H](NC(C)=O)[C@@H]1C=C(P(=O)(O)O)C[C@H]1NC(=N)N	> 100	
CCC(CC)O[C@@H]1C=C(C(=O)O)C[C@H](N)[C@H]1NC(C)=O [OSELTAMIVIR CARBOXYLATE]	> 100	
CCCCCCOP(=O)(O)[C@H]1C[C@@H](NC(=N)N)[C@H]([C@@H](NC(C)=O)C(CC)CC)[C@@H]1O	> 100	
CCC(CC)[C@H](NC(C)=O)[C@@H]1C[C@@H](P(=O)(O)O)C[C@H]1NC(=N)N	> 100	
CCCCCCOP(=O)(O)[C@@H]1C[C@@H]([C@@H](NC(C)=O)C(CC)CC)[C@H](NC(=N)N)C1	> 100	
CCOP(=O)(O)[C@@H]1C[C@@H]([C@@H](NC(C)=O)C(CC)CC)[C@H](NC(=N)N)C1	> 100	
CCOP(=O)(O)C1=C[C@@H]([C@@H](NC(C)=O)C(CC)CC)[C@H](NC(=N)N)C1	> 100	metabolite_notdetected
CCCCCCOP(=O)(O)C1=C[C@@H]([C@@H](NC(C)=O)C(CC)CC)[C@H](NC(=N)N)C1	> 100	
CCC(CC)[C@H](NC(C)=O)[C@@H]1[C@H](O)[C@@H](P(=O)(O)O)C[C@H]1NC(=N)N	> 100	
